Laboratory results published in PMC5574666 (International Journal of Nanomedicine, 2017).
Several values for one entry are separate records, joined by “and”; a condition that tells them apart may be missing. Equal values may be shown once.

Experiments:
In vivo toxicity study = test: In vivo toxicity study; design: species or system BALB/c nude mice
Procedure, shortened: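 Male BALB/c nude mice bearing MCF-7/ADR xenografts were randomized into five groups when tumors reached ~100 mm3. Groups received i.v. saline, carrier or test formulations. Body weight was tracked during the efficacy study. At its end, heart, liver, spleen, lung and kidney were excised, stained with H&E and examined microscopically at 200×.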

Maximum tolerated dose = assay type: in vivo; conditions: BALB/c mice; for Animal death: 2 weeks
Procedure, shortened: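 Female BALB/c mice were randomized into three formulation groups. […] Body weight and survival were monitored daily for 2 weeks. MTD was taken as the highest dose causing neither death from systemic toxicity nor >15% body weight loss over the study.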

[1] = Biodistribution of DOX in tumor-bearing mice; assay type: in vivo; conditions: BALB/c nude mice bearing MCF-7/ADR tumors, 5 mg·kg^−1 DOX i.v., 1, 6, 12, 24 hours
MCF-7/ADR cells = test: Cellular uptake; assay type: cell-based, Human; conditions: MCF-7/ADR cells compared with MCF-7 cells
Procedure, shortened: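 MCF-7 and MCF-7/ADR cells were grown in DMEM with 10% FBS and 1% penicillin-streptomycin at 37°C and 5% CO2. They were seeded at 5×10^4 per well in 24-well plates and grown 24 h.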

MCF-7 cells [2] = test: Cytotoxicity MTT assay; assay type: cell-based, Human; conditions: 0.1-10 μg·mL^−1, 48 hours
[3] = In vivo pharmacokinetic study; conditions: male Sprague-Dawley rats, 5 mg·kg^−1 DOX i.v., n=6
MCF-7 cells [4] = test: Cellular uptake; assay type: cell-based, Human; conditions: 6 and 24 h

Compound: COc1cccc2c1C(=O)c1c(O)c3c(c(O)c1C2=O)C[C@@](O)(C(=O)CO)C[C@@H]3O[C@H]1C[C@H](N)[C@H](O)[C@H](C)O1 [DOX, doxorubicin]
- bodyweight reduction (In vivo toxicity study; BALB/c nude mice bearing MCF-7/ADR tumors, 5 mg DOX/kg): 30%
- H&E histology of main organs (heart, liver, spleen, lung, kidney) (In vivo toxicity study; end of the antitumor inhibition test): caused cardiotoxicity
- Weight loss (Maximum tolerated dose; single i.v. dose 5 mg/kg DOX): 2.0%
- Animal death (Maximum tolerated dose; single i.v. dose 5 mg/kg DOX): 0/3
- Weight loss (Maximum tolerated dose; single i.v. dose 10 mg/kg DOX): 7.4%
- Animal death (Maximum tolerated dose; single i.v. dose 10 mg/kg DOX): 0/3
- Animal death (Maximum tolerated dose; single i.v. dose 15 mg/kg DOX, 15 mg/kg): 2 out of 3 and 2/3
- DOX content in tumor [1]: negligible after 6 hours
- internalization into cells (MCF-7/ADR cells): substantially reduced
- cell viability (MCF-7 cells [2]): effectively reduced the viability of MCF-7 cells in a dose-dependent manner
- AUC0–∞ [3]: 36.318 ± 6.517 µg/mL/h
- CL [3]: 2.37 ± 0.467 mL/min/kg
- Cmax [3]: 10275 ± 1219 ng/mL
- MRT0–∞ [3]: 3.429 ± 0.658 h
- Vd [3]: 0.300 ± 0.073 L/kg
- internalization into cells (MCF-7 cells [4]): internalized into MCF-7 cells in a time-dependent manner
